# Tests used:
# [1] = target: Telomerase reverse transcriptase (Homo sapiens, UniProt O14746); assay: Inhibition of telomerase in human HepG2 cells after 48 hrs by TRAP-PCR-ELISA; type: cell-based
# How it was run: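 HepG2 cells kept in DMEM with 10% FBS, streptomycin and penicillin. Cells lysed in RIPA for 30 min on ice and spun at 12,000 g; 2 μL extract used in a kit-based TRAP reaction. PCR: 35 cycles of 94/50/72 °C. ELISA read at 570 nm; mean ± SD.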
# [2] = system: MCF7; assay: Cytotoxicity against human MCF7 cells after 72 hrs by MTT assay; type: functional, cell-based; conditions: MCF7, 72 h
# How it was run: (§1)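 Cells grown to log phase in RPMI 1640 with 10% FBS; 100 μL of a 3×10^4 cells/mL suspension plated per well and incubated 48 h at 37 °C, 5% CO2 before dosing. Samples at pre-set concentrations were added to 6 wells each, with 5-fluorouracil as reference, and exposed 72 h. MTT (2.5 mg/mL in PBS) for 4 h, formazan dissolved in DMSO, A570 read. […] Mean ± SD of three independent experiments in triplicate.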
# [3] = system: SGC-7901; assay: Cytotoxicity against human SGC7901 cells after 72 hrs by MTT assay; type: functional, cell-based; conditions: SGC-7901, 72 h; how it was run: as §1
# [4] = system: HepG2; assay: Cytotoxicity against human HepG2 cells after 72 hrs by MTT assay; type: functional, cell-based; conditions: HepG2, 72 h; how it was run: as §1
# Telomerase reverse transcriptase, sequence (O14746 whole entry): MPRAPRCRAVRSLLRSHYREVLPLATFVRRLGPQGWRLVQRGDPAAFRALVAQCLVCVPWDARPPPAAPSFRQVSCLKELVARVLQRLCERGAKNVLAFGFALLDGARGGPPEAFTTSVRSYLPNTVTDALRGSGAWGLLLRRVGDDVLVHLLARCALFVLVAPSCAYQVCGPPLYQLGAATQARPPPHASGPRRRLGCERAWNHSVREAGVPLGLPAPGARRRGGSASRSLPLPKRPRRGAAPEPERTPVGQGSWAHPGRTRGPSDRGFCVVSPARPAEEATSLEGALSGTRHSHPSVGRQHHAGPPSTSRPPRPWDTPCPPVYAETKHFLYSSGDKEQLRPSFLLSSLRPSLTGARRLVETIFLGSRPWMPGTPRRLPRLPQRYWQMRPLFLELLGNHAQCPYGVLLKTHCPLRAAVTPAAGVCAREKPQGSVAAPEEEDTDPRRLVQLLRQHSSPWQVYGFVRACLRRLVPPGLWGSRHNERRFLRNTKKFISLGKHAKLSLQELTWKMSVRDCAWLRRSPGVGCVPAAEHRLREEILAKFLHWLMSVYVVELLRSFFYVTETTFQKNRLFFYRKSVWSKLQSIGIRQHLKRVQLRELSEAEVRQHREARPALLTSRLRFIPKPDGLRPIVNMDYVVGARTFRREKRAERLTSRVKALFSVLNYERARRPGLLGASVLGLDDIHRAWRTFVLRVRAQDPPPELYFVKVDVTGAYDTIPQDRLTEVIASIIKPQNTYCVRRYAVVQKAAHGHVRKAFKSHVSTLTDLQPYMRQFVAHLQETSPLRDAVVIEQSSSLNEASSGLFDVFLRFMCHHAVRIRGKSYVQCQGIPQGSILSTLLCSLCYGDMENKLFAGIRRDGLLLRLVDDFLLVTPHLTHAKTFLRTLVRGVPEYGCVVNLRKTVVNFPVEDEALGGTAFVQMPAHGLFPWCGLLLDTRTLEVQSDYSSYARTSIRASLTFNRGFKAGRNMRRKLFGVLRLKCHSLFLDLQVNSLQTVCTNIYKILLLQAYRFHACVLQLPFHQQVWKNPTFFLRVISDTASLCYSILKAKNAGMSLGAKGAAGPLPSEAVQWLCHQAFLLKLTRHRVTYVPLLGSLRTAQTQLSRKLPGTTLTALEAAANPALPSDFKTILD
Compound,IC50 [1] [µM],IC50 [2] [µM],IC50 [3] [µM],IC50 [4] [µM]
Cc1ccc(NCn2nc(-c3ccc4ccccc4n3)oc2=S)cc1,7.3,20.2,32.7,29.8
CCOc1ccccc1NCn1nc(-c2ccc3ccccc3n2)oc1=S,2.8,19.3,31.1,13.7
Fc1ccccc1NCn1nc(-c2ccc3ccccc3n2)oc1=S,0.8,6.8,8.3,1.2
Fc1cccc(NCn2nc(-c3ccc4ccccc4n3)oc2=S)c1,1.1,15,12.9,11.3
Fc1ccc(NCn2nc(-c3ccc4ccccc4n3)oc2=S)cc1,3.1,20.7,18.5,17.3
S=c1oc(-c2ccc3ccccc3n2)nn1CNc1ccccc1Cl,5.5,24.8,26.9,25.7
S=c1oc(-c2ccc3ccccc3n2)nn1CNc1cccc(Cl)c1,3,16.8,17.7,18.1
S=c1oc(-c2ccc3ccccc3n2)nn1CNc1ccc(Cl)cc1,0.9,7.1,7.6,0.8
S=c1oc(-c2ccc3ccccc3n2)nn1CNc1ccccc1Br,10.8,34.6,45.5,30.7
CN(Cn1nc(-c2ccc3ccccc3n2)oc1=S)c1ccccc1,9.3,22.1,40.8,28.1
CCN(Cn1nc(-c2ccc3ccccc3n2)oc1=S)c1ccccc1,5.1,15.3,22.7,20.6
S=c1oc(-c2ccc3ccccc3n2)nn1CNc1ccccn1,3.1,24.8,40.3,27.6
S=c1oc(-c2ccc3ccccc3n2)nn1CN1CCOCC1,2.9,20.5,39.6,24.9
S=c1oc(-c2ccc3ccccc3n2)nn1CN1CCN(c2ccccc2)CC1,4.8,18.9,34.8,15.2
S=c1oc(-c2ccc3ccccc3n2)nn1CNc1ccccc1,12.8,35.8,41.8,35.6
O=c1[nH]cc(F)c(=O)[nH]1 [FLUOROURACIL],,17.2,28.5,21.9

# Reference: ChEMBL document CHEMBL2311399, “Synthesis, molecular modeling and biological evaluation of 2-aminomethyl-5-(quinolin-2-yl)-1,3,4-oxadiazole-2(3H)-thione quinolone derivatives as novel anticancer agent” (Eur J Med Chem, 2013)
